Results gathered from unrelated publications.
Compare with care: the assays were run in different laboratories.
EGFR: Epidermal growth factor receptor (EGFR, Homo sapiens, UniProt P00533)
EGFR L858R/T790M: Epidermal growth factor receptor (EGFR, Homo sapiens, UniProt P00533, L858R/T790M)
EGFR L861Q: Epidermal growth factor receptor (EGFR, Homo sapiens, UniProt P00533, L861Q)
EGFR T790M: Epidermal growth factor receptor (EGFR, Homo sapiens, UniProt P00533, T790M)

SMILES | target | observed | mode | method | concentration | endpoint | result
CCC(=O)N[C@H]1CC[C@@H](C(=O)N(C)c2ccc(-c3nc4ccccc4o3)cc2)C1 | EGFR | cell-free assay | – | competition with immobilised ligand | 1 µM | remaining binding | 100%
C=CC(=O)Nc1cc(Nc2nc(N3CCc4sccc4C3)c3cccnc3n2)c(OC)cc1N1CCN(CCO)CC1 | EGFR L858R/T790M | enzyme activity | inhibitor | ELISA | 0.1 µM | inhibition | 2%
C[C@H]1CCN(c2nccc(-c3cnn4ncccc34)n2)C1 | Epidermal growth factor receptor (EGFR, Homo sapiens, UniProt P00533, del752-759) | binding | – | – | 1 µM | remaining binding | 97%
Nc1cnc(N2CCc3cc(S(=O)(=O)Nc4c(F)cc(Cl)cc4F)cc(N4CCCC4=O)c32)nc1 | Epidermal growth factor receptor (EGFR, Homo sapiens, UniProt P00533, G719S) | cell-free assay | – | competition with immobilised ligand | 1 µM | remaining binding | 75%
Cc1cnn2ncc(-c3ccnc(N(C)C)n3)c2c1 | EGFR L861Q | binding | – | – | 1 µM | remaining binding | 70%
C=C(Cl)C(=O)Nc1cc(Nc2nc(Nc3cnn(C)c3)c3sccc3n2)c(OC)cc1N1CCN(C)CC1 | EGFR L858R/T790M | enzyme activity | inhibitor | ELISA | 0.1 µM | inhibition | 54.1%
Cc1ccc(NC(=O)c2ccc(C)c(C(F)(F)F)c2)cc1C#Cc1nn(C2CCC(O)CC2)c2ncnc(N)c12 (stereo not drawn) | EGFR T790M | cell-free assay | – | – | 10 µM | remaining signal | 4%
Cc1cnc(NC2CCOCC2)nc1-n1cnc(C(=O)NC(CN)c2cc(F)cc(Cl)c2)c1 (stereo not drawn) | EGFR | enzyme activity | inhibitor | radiometric | 1 µM | remaining activity | 108%
F[C@@H]1CCN(c2nccc(-c3cnn4ncccc34)n2)C1 | Epidermal growth factor receptor (EGFR, Homo sapiens, UniProt P00533, G719C) | binding | – | – | 1 µM | remaining binding | 100%
Cc1cc(C)c(-n2ccn3nc(-c4cccnc4)cc23)cc1NC(=O)c1cc(C#N)cc(S(F)(F)(F)(F)F)c1 | EGFR L861Q | cell-free assay | – | competition with immobilised ligand | 0.1 µM | remaining binding | 91.1%
O=C(Nc1cccc(Nc2cc(Nc3cccc(C(F)(F)F)c3)ncn2)c1)C1CC1 | EGFR | cell-free assay | – | – | 0.5 µM | remaining signal | 5.82%
Cn1nc(C(=O)NCc2ccc(C(=O)O)cc2)cc1-c1ccc2[nH]ccc2c1 | EGFR | cell-free assay | – | competition with immobilised ligand | 0.1 µM | remaining binding | 100%
COc1cc2ncnc(Nc3ccc(Oc4ccccc4)cc3C)c2cc1OC | EGFR | enzyme activity | inhibitor | – | 1 µM | inhibition | 89%
Cc1cc(NC(=O)c2cccc3cc(-c4cccc5[nH]nc(N)c45)ccc23)ccc1F | EGFR T790M | enzyme activity | inhibitor | – | 0.1 µM | activity vs control | 98%
CN(CCCC(F)(F)F)c1nccc(-c2cnn3ncccc23)n1 | EGFR | binding | – | – | 1 µM | remaining binding | 86%
C[C@H](c1ccnc(Nc2nc3ccc(-c4cc(N(C)C)ncn4)cc3[nH]2)c1)N1CCN(C(=O)CC(F)(F)F)CC1 | Epidermal growth factor receptor (EGFR, Homo sapiens, UniProt P00533, A750P/del747-749) | cell-free assay | – | competition with immobilised ligand | 0.1 µM | remaining binding | 89%
Oc1cccc(-c2nc(N3CCOCC3)c3oc4ncccc4c3n2)c1 | EGFR | cell-free assay | – | – | 0.5 µM | remaining signal | 83.8%
CCCCN(CCCC)C(=O)CN1C[C@@H](c2cc(OC)c3c(c2)OCO3)[C@H](C(=O)O)[C@H]1CC(C)(C)CCC | Epidermal growth factor receptor (EGFR, Homo sapiens, UniProt P00533, del747-752/P753S) | cell-free assay | – | competition with immobilised ligand | 1 µM | remaining binding | 75.9%
Nc1ncnc2occ(-c3ccc(NC(=O)Nc4cc(C(F)(F)F)ccc4F)cc3)c12 | Epidermal growth factor receptor (EGFR, Homo sapiens, UniProt P00533, del746-750) | cell-free assay | – | – | 20 µM | remaining signal | 34%
N[C@H]1CCN(c2nccc(-c3cnn4ncccc34)n2)C1 | EGFR L861Q | binding | – | – | 1 µM | remaining binding | 81%
COc1ccc2cc(OCC3(C(=O)O)CN(C(=O)c4ccc(F)cc4)C3)ccc2c1 | Epidermal growth factor receptor (EGFR, Homo sapiens, UniProt P00533, L858R) | cell-free assay | – | competition with immobilised ligand | 1 µM | remaining binding | 100%
